Bioassay records: PubChem BioAssay, several laboratories
SR-BI DiI inh – mouse SR-BI HDL lipid transfer inhibition | ldlA[mSR-BI] CHO cells, DiI-HDL uptake fluorescence, 3 h | inhibition, % at 12.5 µM | hit rate 0.96% among 320,000 | AID 488896;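 active = mean replicate inhibition of at least 70% and a set share of replicates each scoring 70 or more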;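 also: 0% = median of neutral control wells and 100% = median of positive control wells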
Target sequence (Q61009 whole entry, looked up): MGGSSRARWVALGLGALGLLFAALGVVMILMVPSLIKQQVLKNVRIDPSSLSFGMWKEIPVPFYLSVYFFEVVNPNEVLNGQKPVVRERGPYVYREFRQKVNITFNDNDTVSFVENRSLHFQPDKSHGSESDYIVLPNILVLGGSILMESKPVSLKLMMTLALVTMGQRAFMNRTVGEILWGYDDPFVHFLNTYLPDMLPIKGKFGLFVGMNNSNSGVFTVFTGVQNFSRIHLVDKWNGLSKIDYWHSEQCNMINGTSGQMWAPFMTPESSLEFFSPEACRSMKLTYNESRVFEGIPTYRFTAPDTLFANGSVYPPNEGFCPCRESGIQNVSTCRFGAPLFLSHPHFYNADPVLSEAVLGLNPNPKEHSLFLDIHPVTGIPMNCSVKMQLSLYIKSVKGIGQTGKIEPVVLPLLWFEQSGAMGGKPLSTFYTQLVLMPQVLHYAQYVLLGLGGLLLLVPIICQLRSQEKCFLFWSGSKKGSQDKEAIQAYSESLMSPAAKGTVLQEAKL
Kir21 inh – blocks the mouse Kir2.1 inward-rectifier potassium channel; HEK293-Kir2.1, FluxOR thallium flux fluorescence; hits give low values; B-score at 10 µM; hit rate 0.85% among 310,000; AID 1672;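 active = fluorescence ratio B-score at or below minus 3 SD of library scores, with starting-brightness B-score within 2 SD, cut at about -4.2 in these data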;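 also: channel flux triggered by added potassium and thallium sulfate stimulus; B-score of peak minus minimum fluorescence over baseline after thallium stimulus; more negative B-score means stronger Kir2.1 block with less thallium influx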
SR-BI uptake up – enhances SR-BI lipid uptake from DiI-HDL. CHO ldlA[mSR-BI] cells, DiI-HDL uptake fluorescence, 3 h; 100 = double the neutral-control signal. activation, % at 12.5 µM. hit rate 0.096% among 320,000. AID 504775;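 active = mean replicate activation of at least 60% and every replicate at or above 60%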;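 also: 0% = median plate neutral-control signal and 100% = twice that signal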
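Test system: SR-BI-overexpressing, LDLR-lacking CHO cells. Measured by: DiI fluorescence, bottom read. Medium: Ham's F12 with 0.5% BSA, HEPES 25 mM, pH 7.4. Timing: 3 h uptake period with compound, 37 °C.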
DNA FID counter – displaces DNA intercalator in HCV helicase counter-screen. hit rate 0.17% among 290,000. DNA fluorescent intercalator displacement, fluorescence. inhibition, % at 7.9 µM; in the data active = inhibition above about 37%;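 also: 0% = vehicle and 100% = reference compound; higher means more ethidium bromide displaced from hairpin DNA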
TMEM16A act – mouse TMEM16A channel activation, primary screen. AID 623877. hit rate 0.3% among 340,000. B-score at 10 µM. HEK293 TMEM16A/YFP-H148Q/I152L, iodide quench fluorescence; hits give low values;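 active = fluorescence-ratio B-score plate-corrected deviation score at least 3 library SD below zero, with starting fluorescence score within 5 deviations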;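 also: channel opened by trigger with iodide after compound preincubation; score built on the fluorescence ratio of max minus min over baseline; more negative score means more quench and so TMEM16A activation or potentiation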
TMEM16A inh – inhibitors of mouse TMEM16A calcium-activated chloride channel; Q8BHY3; HEK293 TMEM16A/YFP iodide influx fluorescence, ionomycin; normalized B-score (activity score, 25-100; higher = stronger inhibition) at 10 µM; hit rate 1.2% among 310,000;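 active = ratio plate-corrected score three or more library SD toward inhibition, starting fluorescence score within five deviations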;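 also: score derived from kinetic fluorescence span divided by baseline fluorescence per well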
Numbers without * were called inactive; i = inactive; nt = no result given. Only some compounds are listed: those with a hit (about 3% of all), similar ones and a draw of the others.

SMILES	SR-BI DiI inh	Kir21 inh	SR-BI uptake up	DNA FID counter	TMEM16A act	TMEM16A inh
COc1ccccc1NS(=O)(=O)c1cccc(C(=O)N2CCN(C(=O)c3ccco3)CC2)c1	2	nt	-2	nt	i	nt
COCCNCCCOc1ccc(Br)cc1Cl	-23	-0.22	23	7	i	i
CCCCCCCCCCCCN1[C@@H](CC(=O)O)c2cc(C(F)(F)F)ccc2S1(=O)=O	-8	0.46	8	nt	i	100*
CCOc1ccc(CC(=O)Nc2ccc(S(=O)(=O)N3CCCC3)cc2)cc1	18	1.5	-18	-20	i	i
CC(C)c1ccc(N=C2N=C(N)c3ccccc32)cc1	3	-4.5*	-3	2	i	i
COc1ccc(C(=O)OCC(=O)c2ccc[nH]2)cc1	0	nt	0	nt	i	nt
COc1ccc(-c2n(CC(=O)OC3CC(C)CCC3C(C)C)c3ccccc3[n+]2C)cc1 (configuration not stated)	-22	-13*	22	36	-6.1*	nt
COc1ccc(-c2noc(-c3ccccc3F)n2)cc1	-3	-0.52	3	-5	i	i
CC1CCCN(C(=O)CSCC(=O)Nc2nc(-c3cccs3)cs2)C1 (configuration not stated)	-14	-0.02	14	-30	i	i
O=C(Oc1cccc2c(O)cccc12)c1ccccc1	-23	-5.4*	23	-2	i	i
N#CC(C#N)=C(Nc1ccc(F)cc1)SCc1cccc(F)c1	2	0.06	-2	-4	i	25*
O=C(Nc1ccccc1Cl)c1ccc2c(c1)N(Cc1ccc(F)cc1)C(=O)CS2=O (configuration not stated)	82*	2.4	-82	-6	i	i
COc1ccc(C(=O)Nc2ccc(OCC(F)(F)C(F)F)c(C(F)(F)F)c2)cc1OC	42	-0.21	-42	-10	i	i
c1ccc(Oc2cccc(OCCCCN3CCCC3)c2)cc1	-12	-3	12	25	i	i
Cc1ccc2c(c1)c1c3n2CCN(CC(N)=O)C3CCC1 (configuration not stated)	5	-0.52	-5	-13	i	i
Oc1ccc(Cl)cc1CNCc1ccc(Cl)cc1	-29	nt	29	nt	i	i
COc1cccc(NC(=O)CCc2nc(-c3ccccc3F)no2)c1	10	-0.34	-10	-4	i	i
CCn1c2ccccc2c2cc(NC(=O)CN3CCCC3)ccc21	12	-3.5	-12	6	i	i
COc1ccc(OC(C)C(=O)NCCC2=CCCCC2)cc1 (configuration not stated)	-9	-6.4*	9	-23	i	i
Cc1ccc(C(CCN(Cc2ccccc2)C(=O)c2ccco2)c2ccco2)cc1 (configuration not stated)	14	0.33	-14	-53	i	i
COc1ccc(-c2sc(NC(C)=O)nc2-c2ccccc2)cc1	80*	0.95	-80	-6	i	i
O=C(COC(=O)/C=C/c1cccc(Cl)c1)NCCc1ccc(Cl)cc1Cl	-83	-0.47	83*	-10	i	i
O=[N+]([O-])c1ccc(NN=Cc2cc(Br)ccc2O)nc1	135*	nt	-135	nt	i	nt
CCOc1ccccc1NC(=O)C1CCCN1C(=O)c1cccs1 (configuration not stated)	-87	nt	87*	nt	i	nt
Cc1cccc2cc(CN(Cc3ccccc3)C(=S)NCCCN(C)C)c(=O)[nH]c12	2	0.4	-2	48*	i	i
OC(COc1ccc(Cl)cc1)CN1CCN(c2cccc(Cl)c2)CC1 (configuration not stated)	-12	-0.39	12	2	i	i
O=C(NCCCN1CCOCC1)c1ccc(/C=C2\Oc3ccccc3N(Cc3ccccc3F)C2=O)cc1	-9	1.1	9	36	i	i
